Screens: PubChem, several laboratories
The list is not random: actives were taken first. Their share in the collection is about 2%.
Runt-CBFb FRET = inhibitors of human RUNX1 Runt domain binding to CBFb | Q01196+Q13951 | Cerulean-Runt/Venus-CBFb FRET ratio 530/480, 1 h | inhibition, % at 20 µM | actives 0.46% (n = 220,000) | AID 1496;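 active = inhibition over about 50% at 20 µM in the single-dose screen, limit read from the data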;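 note: 0% = DMSO wells and 100% = excess unlabeled CBFb competitor control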
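Assay system: Cerulean-Runt domain fusion protein, energy donor; Signal: fluorescence energy transfer, 422 nm excitation, 530/480 nm emission; Timing: 1 h compound exposure, room temperature; Control set: unlabeled CBFb; Medium: Tris buffer pH 7.5 with salts and BSA; Compound: single test concentration of 20 µM, 1% DMSO final; Probe or stimulus: Venus-CBFb 100 nM.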
EBV gp42 block = inhibitors of Epstein-Barr virus glycoprotein 42. Q1HVG2. Fluorescence polarization binding assay, mP read-out. inhibition, % (tested at 21.74 µM). actives 0.42% (n = 220,000). AID 1085
MEX-5 binding = C. elegans MEX-5 TCR-2 RNA binding activity | Q9XUB2 | MEX-5/FITC-TCR2 RNA binding, fluorescence polarization; hits give low values | activity score (negative = inhibition of binding), % at 10 µM | actives 0.38% (n = 300,000);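 active = inhibition past about -25% in most replicates, and total fluorescence under double the plate's negative control median, limit read from the data; inconclusive = replicates evenly split on the limit, or fluorescence at least double controls; inactive = too little inhibition in most replicates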;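 note: 0% = DMSO and -100% = 5 µM competing unlabeled TCR2 RNA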
Runt-SMMHC FRET = inhibitors of human RUNX1 Runt domain binding to CBFb-SMMHC | Cerulean-Runt/Venus-CBFb-SMMHC FRET ratio 530/480, 1 h | actives 0.74% (n = 220,000) | inhibition, % at 20 µM | Q01196+Q13951 | AID 1434;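 active = mean inhibition across duplicate retests at 20 µM reaching about 50%, limit read from the data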;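 note: 0% = DMSO wells and 100% = wells with excess untagged CBFb-SMMHC; inhibitors lower the FRET ratio by blocking Runt binding to CBFb-SMMHC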
RanGTP-Impb inh = inhibitors of RanGTP-importin-beta interaction, primary screen, biochemical, FRET, CFP-Ran, YFP-importin-beta, homogeneous | cell-free CFP-Ran/YFP-importin-beta FRET ratio | inhibition, % (concentration not given with the values) | actives 1.1% (n = 300,000);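 active = more than half of the replicate wells show a fall in the fluorescence ratio signal beyond about 16%, limit read from the data, passing the limit was not always enough; inconclusive = exactly half of the replicate wells pass the set limit; inactive = fewer than half of replicates pass the limit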;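 note: 0% = DMSO wells and 100% = Ran loaded with GDP instead of GTP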
PKD1 kinase inh = blocks activity of human protein kinase D1 | PKD1 kinase fluorescence polarization assay | inhibition, % (test concentration not listed) | actives 0.056% (n = 200,000) | AID 797
Target sequence (Q15139 whole entry, looked up): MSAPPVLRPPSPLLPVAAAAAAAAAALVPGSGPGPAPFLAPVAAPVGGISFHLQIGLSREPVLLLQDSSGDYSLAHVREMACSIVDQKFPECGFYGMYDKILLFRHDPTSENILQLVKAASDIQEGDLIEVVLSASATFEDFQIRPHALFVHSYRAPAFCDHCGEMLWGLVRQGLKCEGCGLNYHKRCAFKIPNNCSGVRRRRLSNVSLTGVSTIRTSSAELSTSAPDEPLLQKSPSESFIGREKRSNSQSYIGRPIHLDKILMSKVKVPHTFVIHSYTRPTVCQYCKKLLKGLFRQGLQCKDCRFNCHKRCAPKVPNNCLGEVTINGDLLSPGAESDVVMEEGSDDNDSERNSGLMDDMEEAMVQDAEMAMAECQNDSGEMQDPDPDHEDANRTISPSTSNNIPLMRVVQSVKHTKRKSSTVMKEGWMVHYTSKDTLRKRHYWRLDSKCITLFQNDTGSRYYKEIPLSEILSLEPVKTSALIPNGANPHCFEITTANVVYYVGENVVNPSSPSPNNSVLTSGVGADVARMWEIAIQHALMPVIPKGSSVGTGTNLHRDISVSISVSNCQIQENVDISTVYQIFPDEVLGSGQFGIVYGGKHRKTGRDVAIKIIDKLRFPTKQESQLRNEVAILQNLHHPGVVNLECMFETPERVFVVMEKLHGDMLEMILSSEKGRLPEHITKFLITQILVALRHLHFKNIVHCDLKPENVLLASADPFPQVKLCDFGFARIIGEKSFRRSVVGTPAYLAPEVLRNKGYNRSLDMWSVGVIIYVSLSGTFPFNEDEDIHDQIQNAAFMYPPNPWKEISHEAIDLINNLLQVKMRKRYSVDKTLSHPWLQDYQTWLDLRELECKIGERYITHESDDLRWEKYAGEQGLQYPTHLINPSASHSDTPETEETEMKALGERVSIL
Numbers without * were called inactive; ? = inconclusive; . = not tested or not shown. Cut-off read from the data, not from the text of the source, unless noted: active = inhibition above about 50%; inactive = the rest.

SMILES | Runt-CBFb FRET | EBV gp42 block | MEX-5 binding | Runt-SMMHC FRET | RanGTP-Impb inh | PKD1 kinase inh
O=C(CSc1nnc(-c2ccccc2)c(-c2ccccc2)n1)Nc1ccc(Br)cn1 | 2 | -52 | 3 | -2 | 4 | -8
Cc1ccc(C(=O)N/C(=C\c2ccc(Br)cc2)c2nc(=S)[nH][nH]2)cc1 | 1 | -4 | 1 | 7 | 28* | -8
O=c1[nH]c(=O)n(-c2ccccc2)c2c1C(C(F)(F)F)(C(F)(F)F)N=C(CCC1CCCCC1)N2 | -2 | -16 | -3 | -18 | -2 | -9
O=C(c1ccco1)[C@@H]1[C@@H]2C(=O)N(c3ccccc3)C(=O)[C@@H]2C2c3ccccc3C=CN21 (stereo partly drawn) | -23 | . | -30* | -58 | 28* | 16
C=CCOC(=O)C1=C(C)OC(N)=C(C#N)C1c1ccc2c(c1)OCO2 (stereo not drawn) | 0 | -1 | 5 | 5 | 25* | 10
COc1ccc(-c2cc3ccc(O)cc3oc2=O)cc1 | . | . | 1 | . | 128* | .
COc1ccc(C(=O)NNC(=O)c2ccc(C)cc2)cc1S(=O)(=O)N1CCCC1 | 0 | -7 | 3 | -2 | 9 | -5
COc1cc(/C=N/NC(=O)c2ccccc2)ccc1O | -1 | -2 | 0 | 2 | -1 | -4
CC(=O)Nc1ccc(NC(=O)[C@@H](NC(=O)c2ccccc2F)C(C)C)cc1 | . | . | -1 | . | -5 | .
COc1ccc(-c2cc(C(=O)N/N=C(\C)c3ccco3)c3ccccc3n2)c(OC)c1 | . | . | -32* | . | 0 | .
CCOC(=O)C1CCN(c2cc(=O)n(-c3ccccc3Cl)c(=O)[nH]2)CC1 | -1 | -8 | -1 | 0 | 59* | -3
O=C1CCCC(O)=C1C=NCc1ccccc1 | -2 | 1 | -4 | 10 | -6 | 0
CCc1cccc(N(C(=O)c2csnn2)C(C(=O)NC(C)(C)C)c2ccccn2)c1 (stereo not drawn) | . | -17 | -5 | . | 3 | -11
O=c1oc2ccccc2n1CCn1c2ccccc2c2nc3ccccc3nc21 | -285 | 1 | 2 | -20 | 28* | -6
COc1cccc(CNC(=O)CCCn2nc(C)c3c(C)n(-c4ccc(C)cc4)nc3c2=O)c1OC | . | . | -4 | . | 6 | .
Cc1cc(N)c(NC2=CC(=O)CC(C)(C)C2)cc1C | 0 | 2 | 2 | -12 | 22* | 2
Cc1cc(C(=O)Cn2cnc3ccccc3c2=O)c(C)n1C1CC1 | . | . | 1 | . | . | .
CCCOc1cc(N(CC)CC)ccc1/C=C(/C#N)c1nc2ccc(C)cc2[nH]1 | -108 | 92* | -4 | -342 | -107 | -1
O=C1Nc2ccc3sc4ccccc4c3c2C1=O | 0 | 58* | 2 | 0 | 2 | .
O=C(Nc1ccc(Cl)cc1Cl)c1ccc(Br)o1 | . | . | -2 | . | 4 | .
CCn1c(=O)cc(N2CCN(Cc3ccccc3)CC2)[nH]c1=O | . | . | -1 | . | ? | .
CC1CCCN(S(=O)(=O)c2ccc(C(=O)Nc3sc4c(c3C(N)=O)CCN(C)C4)cc2)C1 (stereo not drawn) | . | . | 11 | . | 29* | .
NC(N)=Nc1nc(-c2ccccc2)c2ccccc2n1 | 1 | -5 | 2 | 5 | 26* | -1
Cc1ccc(S(=O)(=O)N2CCC(NC(=O)C3CCCCC3)CC2)cc1 | . | . | -2 | . | 0 | .
COC(=O)C1=NN(C(=O)c2ccccc2)C(O)(c2ccc([N+](=O)[O-])cc2)C1 (stereo not drawn) | . | . | 2 | . | 1 | .
SMILES | Runt-CBFb FRET | EBV gp42 block | MEX-5 binding | Runt-SMMHC FRET | RanGTP-Impb inh | PKD1 kinase inh
CCOC(=O)Cc1cc(=O)n2[nH]c(C(C)(C)C)cc2n1 | 2 | -7 | 2 | -6 | 2 | .
CC(C)c1ccc(C(C(=O)NC2CCCCC2)N(C(=O)c2csnn2)C2CC2)cc1 (stereo not drawn) | . | . | 1 | . | 3 | .
CC1=C(C(=O)OCC(C)C)C(c2cc3c(cc2Br)OCO3)NC(=O)N1C (stereo not drawn) | -3 | -3 | -1 | 0 | 2 | -3
N#Cc1c2c(c(NCCOCCO)n3c1nc1ccccc13)CCCC2 | 39 | -4 | -17 | 85* | -4 | -9
O=C(c1ccc2nc(-c3ccco3)c(-c3ccco3)nc2c1)N1CCN(c2ccccc2)CC1 | 12 | 6 | -2 | -12 | 23* | 4
COC(=O)C1=C(C)N(c2ccccc2)/C(=C/c2ccco2)C1=O | 0 | -13 | -28* | -4 | -1 | .
Cc1ccc(CN2CCC(Oc3cccc(C(=O)NCc4cccnc4)c3)CC2)o1 | . | . | -1 | . | 1 | .
Cc1cccn2c(=O)c3cc(C(=O)NC4CCCC4)c(=N)n(C4CCCC4)c3nc12 | 18 | -10 | -5 | 63* | 180* | -5
CC(C)C[C@H](NC(=O)N1CC(=O)Nc2ccccc21)C(=O)N[C@@H](Cc1ccccc1)C(=O)O | . | . | 3 | . | 9 | .
c1ccc(C2=NN(c3ccccc3)C(c3ccco3)C2)cc1 (stereo not drawn) | 6 | -4 | -2 | 3 | -7 | -6
COc1ccccc1CNC(=O)c1cccc(NC(=O)c2ccccc2)c1 | 0 | -5 | 2 | -2 | -2 | 0
O=C(NN1C(=O)c2ccccc2NC1c1ccco1)c1ccc([N+](=O)[O-])cc1 (stereo not drawn) | 1 | -8 | 0 | 2 | 1 | 7
COc1ccc(OCc2nnc(SCC(=O)Nc3ccccc3C#N)o2)cc1 | . | . | 0 | . | 3 | .
Cc1csc(NC(=O)c2cc3c(s2)-c2ccccc2OC3)n1 | 2 | -13 | 3 | -12 | 49* | -12
COCCCN(C(=O)CC1OC(=O)c2ccccc21)c1c(N)n(Cc2ccccc2)c(=O)[nH]c1=O (stereo not drawn) | . | . | 0 | . | -3 | .
CCOC(=O)c1ccc(N2C=C(C(=O)OC)C(c3cccc(O)c3)C(C(=O)OC)=C2)cc1 | . | . | -1 | . | -1 | .
CCOC(=O)c1ccc(NS(=O)(=O)c2ccc3oc(=O)[nH]c3c2)cc1 | . | . | -4 | . | 1 | .
N=c1c(C(=O)NCc2ccc3c(c2)OCO3)cc2c(=O)n3ccccc3nc2n1Cc1cccnc1 | 95* | -2 | -8 | 144* | 63* | -7
N#Cc1c(N)n(-c2cccc(C(=O)O)c2)c2nc3ccccc3nc12 | 99* | 25 | -5 | 82* | ? | .
COc1ccc(CNC(=O)c2cc3c(=O)n4ccccc4nc3n(Cc3cccnc3)c2=N)cc1 | 72* | 13 | -12 | 150* | 72* | 1
CCn1c(SCC(=O)NC2CCCCC2)nc2c(c1=O)SCC2 | . | . | -1 | . | -2 | .
Cc1cccc(C)c1NC(=O)CNC(=O)C(Cc1ccccc1)NC(=O)c1ccccc1 (stereo not drawn) | . | . | 2 | . | -1 | .
COCCNC(=O)/C(C#N)=C/c1ccc(-c2ccc(S(=O)(=O)N3CCOCC3)cc2)o1 | 9 | -6 | -1 | 24 | 15* | -3
COc1ccccc1NC(=O)c1sc2nc(Cc3ccccc3)cc(C(F)(F)F)c2c1N | -136 | 74* | -143* | -186 | -38 | -6
Cc1ccccc1OCCn1cc(/C=C(\C#N)C(=O)NCc2ccco2)c2ccccc21 | -9 | -1 | 0 | 63* | 10 | -5
COc1cc(C2=NOC(C(=O)Nc3cc(C)on3)C2)cc(OC)c1OC (stereo not drawn) | 9 | -4 | 1 | -2 | 20* | .
